Experimental data reported in PubChem BioAssay AID624466 (The Scripps Research Institute Molecular Screening Center, 2012).
Several values for one entry are separate records, joined by “and”; a condition that tells them apart may be missing. Identical values can stand only once. Out of some 360,000 compounds screened, about 5,400 (1.5%) were called active. The sample holds actives, similar compounds and a random draw of the others, so the mix is not that of the screen. Values without a mark were called inactive.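 Rule for the calls: active = inhibition above a per-plate cutoff, the mean inhibition of test compounds on that plate plus 3 SD (cut at about 49% in these data); inactive = the rest.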

Target: Trace amine-associated receptor 1 (Homo sapiens) (UniProt Q96RJ0)
Assay: blockers of beta-PEA-driven TAAR1 calcium signal – Fluo-8 calcium fluorescence, CHO RD-HGA16 cells, primary screen (AID 624466);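 note: 0% = DMSO plus EC80 beta-PEA response and 100% = DMSO alone without agonist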
Conditions: CHO RD-HGA16 TAAR1, Fluo-8 calcium fluorescence, antagonist; at 3 µM; hits give high values
Method in brief: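 Test system – hTAAR1-expressing CHO RD-HGA16 cells, Gα16-coupled · Reagent – β-PEA at EC80 concentration, post-compound challenge · Compound dosing – 3 µM, single point · Timing – 140 s kinetic read after compound, 140 s after agonist · Detection – Fluo-8 intracellular calcium dye fluorescence, real-time kinetic reads · Control set – DMSO and EC80 PEA controls · Repeats – n of 1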

Chain of Trace amine-associated receptor 1 (Homo sapiens) (Q96RJ0 whole entry, looked up): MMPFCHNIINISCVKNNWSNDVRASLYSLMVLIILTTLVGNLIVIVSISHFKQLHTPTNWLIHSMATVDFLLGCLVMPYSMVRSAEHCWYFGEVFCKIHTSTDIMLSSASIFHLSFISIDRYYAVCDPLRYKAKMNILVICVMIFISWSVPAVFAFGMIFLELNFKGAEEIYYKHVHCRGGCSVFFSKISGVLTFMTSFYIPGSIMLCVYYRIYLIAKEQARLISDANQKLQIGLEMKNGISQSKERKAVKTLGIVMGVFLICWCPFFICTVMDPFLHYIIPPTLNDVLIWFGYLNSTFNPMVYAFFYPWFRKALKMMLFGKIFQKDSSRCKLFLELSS

Structure (SMILES)	inhibition
CCC(=NCCc1ccccc1)c1c(O)n(C2CCCCC2)c(=O)[nH]c1=O	60.3% (active)
CCCCC(=O)N/N=C/c1c(O)n(CCC2=CCCCC2)c(=O)[nH]c1=O	-20.4%
CCOC(=O)C1SC2(C(F)(F)C(F)F)CC1(O)c1c(c(OC)c3occc3c1OC)O2 (stereo not given)	65.5% (active)
Cc1cc(N2CCNC[C@@H]2C)ccc1N1CC[C@H](O)C1	-25.4%
CSCCC(c1nnnn1C(C)(C)C)N1CCC(n2c(=O)[nH]c3ccccc32)CC1 (stereo not given)	52.1% (active)
CSc1nc2ccc(C)cc2c(=O)n1-c1cccnc1	-37.6%
Oc1ccc2c3c1OC1[C@H](O)CC[C@@]4(O)[C@@H](C2)N(CC2CC2)CC[C@]314 (stereo not given in full)	-34.9% and -15.5%
CCCCCCN=C(CC)c1c(O)n(CCCC)c(=O)[nH]c1=O	4.8%
COC(=O)C1=C(c2ccc(-c3ccccc3)c(F)c2)C[C@@H]2CC[C@H]1N2C(=O)NCc1ccc(F)cc1	-7.93%
COC1=CC=C2[C@H]3Cc4ccc(OC)c5c4[C@@]2(CCN3C)C1O5 (stereo not given in full)	-0.15%
c1cc2c(cc1CCNC1CCCCCC1)OCO2	-6.33%
c1ccc(CCNC2CCCCCC2)cc1	85.7% (active)
CC(=O)c1c(O)n(C2CCCCCC2)c(=O)[nH]c1=O	-7.9%
Clc1ccc([C@@H]2CC3CCC2N3)cn1 (stereo not given in full)	-10.7%
COC(=O)C1=C(c2ccc(F)cc2OCc2ccccc2)C[C@@H]2CC[C@H]1N2C(=O)NCc1ccc(Cl)cc1	52.3% (active)
COC(=O)C1=C(c2cccc(OCc3ccccc3)c2)C[C@@H]2CC[C@H]1N2C(=O)NCc1ccc(Br)cc1	-0.83%
O=C1NCN(c2ccccc2)C12CCN(C(c1cccs1)c1nnnn1C1CCCCC1)CC2 (stereo not given)	8.02%
CCN(CC)C(=O)Oc1ccc(NC(=O)N2CCOCC2)cc1	-5.87%
COC(=O)C1=C(c2ccc(F)cc2OCc2ccccc2)C[C@@H]2CC[C@H]1N2C(=O)NCc1ccc(OC)c(OC)c1	60.1% (active)
O=c1[nH]c2ccccc2n1C1CCN(C(c2ccccc2)c2nnnn2Cc2ccccc2)CC1 (stereo not given)	52.2% (active)

Structure (SMILES)	inhibition
O=C1C2(Cl)C3(Cl)C4(Cl)C(Cl)(Cl)C5(Cl)C3(Cl)C1(Cl)C5(Cl)C24Cl (stereo not given)	64.1% (active)
COC(=O)C1=C(c2ccc(F)cc2OCc2ccccc2)C[C@@H]2CC[C@H]1N2C(=O)NCc1ccc2[nH]ccc2c1	29.6%
COC(=O)C1=C(c2ccccc2OCc2ccccc2)C[C@@H]2CC[C@H]1N2C(=O)NCc1ccc(OC)cc1	56.6% (active)
CN(C)/C=C(\C=[N+](C)C)c1[nH]ncc1[N+](=O)[O-]	-2.16%
CC12CCC3C(CCC4CC(=O)CCC43C)C1CC(=NO)C2=O (stereo not given)	-3.38%
COc1ccc2c(c1)[C@@]13CCCCC1[C@@H](C2)NCC3 (stereo not given in full)	2.15%
CCN(CC)C(=O)[C@@H]1C=C2c3cccc4[nH]c(Br)c(c34)C[C@H]2N(C)C1	-12.3%
CC(=O)Nc1ccc(C(=O)C(Cc2ccccc2)N(C)C)cc1 (stereo not given)	-13.4%
OC(CNC1CCCCC1)c1ccccc1 (stereo not given)	-11.8%
CCC(C)NC1(c2ccccc2)CCCCC1 (stereo not given)	-0.42%
COC(=O)C1=C(c2ccc(OCc3ccccc3)cc2)C[C@@H]2CC[C@H]1N2C(=O)NCc1ccc(Cl)cc1	-21.6%
COc1ccccc1-n1c(O)c(C=NC2CC2)c(=O)[nH]c1=O	5.89%
Cn1c(O)c(C=NCCCC(=O)O)c(=O)n(C)c1=O	-5.57%
COC(=O)N1C(c2ccccc2)C1c1ccccc1 (stereo not given)	2.76%
O=c1[nH]c(=O)n(-c2ccccc2)c(O)c1C=NC12CN3CN(CN(C3)C1)C2	3.93%
COc1cc(OC)cc(C(=O)NCCN2CCC3(CC2)C(=O)NCN3c2ccccc2)c1	-2.28%
COc1ccc(-n2nnnc2C(c2cccc3ccccc23)N2CCC(n3c(=O)[nH]c4ccccc43)CC2)cc1 (stereo not given)	40.3%
CCCCCn1c(=O)c(C(=O)NCc2ccccn2)c(O)c2ccccc21	9.96%
COc1cc(C(c2c(O)c3ccccc3oc2=O)c2c(C)n(C)n(-c3ccccc3)c2=O)ccc1O (stereo not given)	3.68%
Cc1cc(-c2ccc(N)c(C)c2)ccc1N	6.17%

Structure (SMILES)	inhibition
COC(=O)C1=C(c2ccc(F)cc2OCc2ccccc2)C[C@@H]2CC[C@H]1N2C(=O)NCc1ccc(C(C)(C)C)cc1	12.1%
O=c1[nH]c(=O)n(CCc2ccc(F)cc2)c(O)c1/C=N/N1CCCCC1	-33.7%
CN1CCC(OC(=O)c2cccc(F)c2)CC1	-5.85%
CCCCC(=O)N/N=C/c1c(O)n(CC)c(=S)n(CC)c1=O	63.8% (active)
CC[N+]1(C)CCCC(OC(=O)C(O)(c2ccccc2)c2ccccc2)C1 (stereo not given)	-0.72%
Brc1ccc2c(c1)CNCc1cnnn1-2	-22.5%
O=S(=O)(c1ccccc1)N1CCC2CCNC2C1 (stereo not given)	-13.7%
CC(C)(C)c1ccc(OC(=O)N2CCCCC2)cc1	21.5%
CC(Cc1ccccc1)NCCC(c1ccccc1)c1ccccc1 (stereo not given)	45.6%
c1ccc(CCN2CCC3(CC2)OCCO3)cc1	-16.1%
CC(C)c1ccc(O)c(CN2CCN(c3ccccc3)CC2)c1	-1.33%
CS(=O)(=O)N1CCC2CCNC2C1 (stereo not given)	-17.4%
O=C1NC(=O)C(C/C=C/c2ccccc2)C(=O)N1	9.88%
COC(=O)C1=C(c2ccc(OCc3ccccc3)cc2)C[C@@H]2CC[C@H]1N2C(=O)NCc1cccc(F)c1	-9.38%
Cc1ccc(Cn2nnnc2CN2CCC(n3nnc4ccccc43)CC2)cc1	-2.23%
CC(Cc1ccccc1)NC=O (stereo not given)	74.1% (active)
O=c1[nH]c2ccccc2n1C1CCN(C(c2ccnc3ccccc23)c2nnnn2Cc2ccccc2)CC1 (stereo not given)	54.6% (active)
Cc1cccc(NC(=O)OC2CN3CCC2CC3)c1 (stereo not given)	-7.58%
COC(=O)C1=C(c2ccc(Cl)c(C(F)(F)F)c2)C[C@@H]2CC[C@H]1N2C(=O)NC1CC1	36.7%
COc1ccc(CN2CCN(c3ccccc3F)CC2)c(OC)c1	-21.7%
